The list is not random: actives were taken first. Their share in the collection is about 3.4%.
VIM-2 inh = blocks Pseudomonas aeruginosa VIM-2 metallo-beta-lactamase; 0.89% of 290,000 active; inhibition, % at 5.6 µM; purified VIM-2, nitrocefin hydrolysis, epi-absorbance fluorescence; AID 1527;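 active = inhibition above the mean of all tested compounds plus 3 SD, cutoff set per screening run, cut at about 7.5% in these data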;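 also: red hydrolysis product quenches plate fluorescence so inhibitors raise well fluorescence; 0% = enzyme with DMSO and 100% = DMSO without enzyme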
CHT PAM = allosteric activators of human choline transporter CHT; Q9GZV3; AID 488977; 0.49% of 310,000 active; B-score at 10 µM; CHT-expressing cells, membrane potential dye, choline EC20; hits give high values; LV-AA mutant CHT in HEK293 cells;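 active = initial fluorescence not abnormally high and integrated response B-score, plate-corrected, over 3 SD above library mean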
CHT block = human CHT choline transport inhibition; Q9GZV3; CHT-expressing cells, membrane potential dye, choline response; hits give low values; B-score at 10 µM; 0.86% of 310,000 active; AID 488975;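 active = B-score over 3 SD under the library average, and starting fluorescence ratio not unusually high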;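 also: choline stimulus applied at its EC90 after an EC20 pre-addition; B-score computed on integrated fluorescence ratio after choline addition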
IMP-1 inh = inhibitors of Pseudomonas aeruginosa IMP-1 metallo-beta-lactamase. purified IMP-1, nitrocefin hydrolysis, epi-absorbance fluorescence. inhibition, % at 5.6 µM. 0.45% of 290,000 active. AID 1556;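 active = inhibition above the mean plus 3 SD of all compounds in the same screening run, cut at about 4.5% in these data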;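 also: 0% = IMP-1 with DMSO and 100% = DMSO wells lacking enzyme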
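Assay system: purified recombinant IMP-1 beta-lactamase. Input: IMP-1 0.2 nM before substrate addition. Buffer or medium: Zinc- and detergent-supplemented HEPES buffer, pH 7.1. Schedule: 25 °C, 15 min preincubation, 25 min reaction. Signal: Epi-absorbance fluorescence, 480 nm excitation, 530 nm emission. Evaluation: percent inhibition from optical density relative to buffer-blank wells.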
TMEM16A inh = blocks the mouse calcium-activated chloride channel TMEM16A; 1.2% of 310,000 active; HEK293 TMEM16A/YFP iodide influx fluorescence, ionomycin; normalized B-score (activity score, 25-100; higher = stronger inhibition) at 10 µM; AID 588511; Q8BHY3;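 active = ratio plate-corrected score three or more library SD toward inhibition, starting fluorescence score within five deviations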;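 also: score derived from kinetic fluorescence span divided by baseline fluorescence per well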
Target sequence (Q8BHY3 whole entry, looked up): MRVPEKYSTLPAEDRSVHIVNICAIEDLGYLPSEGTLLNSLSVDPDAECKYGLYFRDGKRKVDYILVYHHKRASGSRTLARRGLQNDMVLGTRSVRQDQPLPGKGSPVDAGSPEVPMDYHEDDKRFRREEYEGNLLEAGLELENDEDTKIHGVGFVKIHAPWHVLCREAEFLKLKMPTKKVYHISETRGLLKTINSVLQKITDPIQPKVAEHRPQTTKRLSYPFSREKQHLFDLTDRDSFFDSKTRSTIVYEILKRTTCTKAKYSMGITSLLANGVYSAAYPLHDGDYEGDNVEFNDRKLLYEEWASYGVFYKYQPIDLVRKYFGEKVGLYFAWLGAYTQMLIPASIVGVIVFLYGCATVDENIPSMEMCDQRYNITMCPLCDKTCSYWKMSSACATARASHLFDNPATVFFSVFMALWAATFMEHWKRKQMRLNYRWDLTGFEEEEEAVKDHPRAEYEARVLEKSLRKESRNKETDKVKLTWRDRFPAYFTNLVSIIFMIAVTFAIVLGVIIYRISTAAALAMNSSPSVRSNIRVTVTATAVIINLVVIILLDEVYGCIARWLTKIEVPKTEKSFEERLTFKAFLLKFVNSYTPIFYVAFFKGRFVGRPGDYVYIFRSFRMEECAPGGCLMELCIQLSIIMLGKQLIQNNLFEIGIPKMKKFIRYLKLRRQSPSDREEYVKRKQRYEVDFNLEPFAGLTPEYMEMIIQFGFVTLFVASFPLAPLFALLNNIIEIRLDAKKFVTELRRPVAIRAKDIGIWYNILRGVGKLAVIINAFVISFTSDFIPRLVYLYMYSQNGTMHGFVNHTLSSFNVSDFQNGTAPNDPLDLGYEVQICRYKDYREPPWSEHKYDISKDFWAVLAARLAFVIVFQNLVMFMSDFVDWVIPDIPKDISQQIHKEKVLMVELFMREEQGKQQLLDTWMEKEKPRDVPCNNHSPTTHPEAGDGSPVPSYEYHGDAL
TMEM16A act = activators or potentiators of mouse TMEM16A chloride channel. HEK293 TMEM16A/YFP-H148Q/I152L, iodide quench fluorescence; hits give low values. B-score at 10 µM. 0.3% of 340,000 active;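 active = fluorescence-ratio B-score plate-corrected deviation score at least 3 library SD below zero, with starting fluorescence score within 5 deviations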;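 also: channel opened by trigger with iodide after compound preincubation; score built on the fluorescence ratio of max minus min over baseline; more negative score means more quench and so TMEM16A activation or potentiation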
CHT block conf = human CHT inhibition, confirmatory screen | shares compounds with CHT block | CHT-expressing cells, choline membrane potential dye; LV-to-AA substituted CHT, HEK293 cells | CHT activity remaining % of control (hits give low values), % at 10 µM | 70% of 2,400 active;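 active = choline transporter activity left, mean of duplicates at 10 µM, below buffer-only control mean minus 3 SD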;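 also: depolarization triggered by choline at its EC90 following an EC20 pre-addition; 0% = hemicholinium-3 full block and 100% = buffer-only control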
HEK293 CHT ctr = counter-screen for CHT inhibitors: effect in parental HEK293 cells | 4% of 2,400 active | membrane potential ratio readout (active if shifted either direction beyond buffer ±3SD; no single direction) at 10 µM | membrane potential dye, choline response; active = decrease or increase beyond buffer ±3SD | shares compounds with CHT block;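 also: parental cells lack the transporter so any hit is non-specific; ratio is peak minus trough fluorescence over baseline after EC90 choline challenge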
Numbers without * were called inactive; i = inactive; nt = no result shown.

SMILES | VIM-2 inh | CHT PAM | CHT block | IMP-1 inh | TMEM16A inh | TMEM16A act | CHT block conf | HEK293 CHT ctr
Cn1c(=O)c2c(nc(N3CCc4ccccc4C3)n2Cc2ccccc2F)n(C)c1=O | -3 | i | i | -3 | i | i | nt | nt
O=C(O)C1=CC[C@@H](c2ccc(Cl)cc2)N(S(=O)(=O)c2ccc(Cl)cc2)[C@H]1c1ccccc1 | nt | i | i | nt | i | i | nt | nt
CCC(C)(C)NC(=O)C(c1ccccn1)N(C(=O)c1csnn1)c1ccc(C)cc1 (stereo unspecified) | -3 | i | -5.2* | -3 | i | i | i | i
O=C(COc1ccc(-c2nnco2)cc1)NCc1ccccc1Cl | 0 | i | i | -5 | i | i | nt | nt
CCCCCOc1ccc(/C(C)=N/NC2=NCCN2)cc1 | -2 | i | i | -3 | i | i | nt | nt
CCCN(CC(=O)Nc1ccccc1C)C(=O)c1ccc(NC2CC2)c([N+](=O)[O-])c1 | nt | i | i | nt | i | i | nt | nt
COc1ccccc1-c1coc2cc(O)cc(O)c2c1=O | -1 | i | -5.9* | -1 | i | i | 65%* | i
CC1CCCCC1NC(=S)Nc1ccc(SC(F)F)cc1 (stereo unspecified) | -6 | i | -5.5* | 0 | i | i | 66%* | i
NC(=O)NC(CC(=O)NCc1ccc2c(c1)OCO2)c1ccccc1Cl (stereo unspecified) | 0 | i | i | 0 | i | i | nt | nt
COc1ccc(/C=C/C(=O)OCC(=O)Nc2ccc(N3CCOCC3)cc2)cc1OC | -2 | i | -5* | -4 | i | i | i | i
Cc1cc(C)nc(SCc2cc(=O)c(OC(=O)c3ccc(S(=O)(=O)N4CCCC4)cc3)co2)n1 | -1 | i | -7.2* | -3 | i | i | 51%* | i
CC(O)CNc1nc2c(c(=O)n(C)c(=O)n2C)n1C/C=C/c1ccccc1 (stereo unspecified) | 1 | i | i | -2 | i | i | nt | nt
Cc1cccc2nc(=S)n(C(=O)c3ccco3)n12 | 1 | i | i | -3 | i | i | nt | nt
CCCc1cc2c(=O)c(-c3cscn3)c(C(=O)OCC)oc2cc1O | -2 | i | -5.8* | -3 | i | i | 28%* | i
O=C(N/N=C/c1cn[nH]c1-c1ccc(Cl)cc1)c1ccc([N+](=O)[O-])cc1 | -7 | i | -5.1* | -3 | i | i | 60%* | i
COc1ccccc1C1c2[nH]c3ccccc3c2C[C@H]2C(=O)N(C3CCN(Cc4ccccc4)CC3)CC(=O)N12 (stereo partly specified) | -2 | i | i | -1 | i | i | nt | nt
Cc1ccc(NC(=O)COC(=O)C2CSC3(C)CCC(=O)N23)cc1S(=O)(=O)N1CCOCC1 (stereo unspecified) | -3 | i | -7.3* | -3 | i | i | i | i
c1ccc(Sc2ncnc3ccccc23)cc1 | -2 | i | -5* | -2 | i | i | i | i
Cc1ccc(OCC(=O)N/N=C2\CC(=O)CC(C)(C)C2)c(Br)c1 | -3 | i | i | -3 | i | i | nt | nt
CCC(Sc1nc2ccncc2[nH]1)C(=O)Nc1cc(Cl)ccc1C (stereo unspecified) | -4 | i | -5.9* | -4 | i | i | i | i
COc1ccc(-c2c(C)nn3c(-c4ccccc4)cc(C)nc23)cc1 | -3 | i | i | -4 | i | i | nt | nt
CCn1c(SCc2ccccc2)nnc1-c1ccc(S(=O)(=O)N2CCCCC2)cc1 | 0 | i | -5.9* | 0 | i | i | i | i
CCCc1nc2ccccc2c(C(=O)OCC(=O)NCc2ccc3c(c2)OCO3)c1CC | -3 | i | i | -4 | i | i | nt | nt
Cc1sc[n+](CC(=O)c2ccc(Br)cc2)c1C | -1 | i | -13* | 0 | i | i | 24%* | i
CCC(C)(C)NC(=O)C(c1ccccc1F)N(Cc1ccco1)C(=O)c1csnn1 (stereo unspecified) | -2 | i | -5* | -1 | i | i | i | i
SMILES | VIM-2 inh | CHT PAM | CHT block | IMP-1 inh | TMEM16A inh | TMEM16A act | CHT block conf | HEK293 CHT ctr
N#Cc1c2ccc(O)cc2n2ccccc12 | 3 | i | i | -3 | i | i | nt | nt
Cc1ccc(CNC(=O)N[C@@H](Cc2ccccc2)C(=O)O)cc1 | -2 | i | -16* | -1 | i | i | 60%* | i
Cc1cc(NC(=O)CSc2ccc3nnc(-c4ccc(F)cc4)n3n2)no1 | -3 | i | i | -2 | i | i | nt | nt
Cc1ccc(S(=O)(=O)CCC(=O)OC(C)C(=O)N2CCc3ccccc32)cc1 (stereo unspecified) | nt | i | -7.4* | nt | i | i | 37%* | i
CC(=O)Nc1ccc(S(=O)(=O)N(C)CC(=O)N(C)Cc2sccc2C)cc1 | nt | nt | nt | nt | nt | i | nt | nt
Cc1ccc(C2CC2C(=O)NNC(=S)Nc2cccc(C)c2)cc1 (stereo unspecified) | -4 | i | i | -3 | i | i | nt | nt
COc1ccc(CC(=O)NNC(=O)c2ccc(Br)o2)cc1 | -3 | i | i | -2 | i | i | nt | nt
C=CCc1cc(C)ccc1OCC(O)CN1CCN(c2ccccc2)CC1 (stereo unspecified) | -3 | i | i | -2 | i | i | nt | nt
O=C(NC1CCCC1)C(c1cccnc1)N(CCc1ccccc1)C(=O)c1ccco1 (stereo unspecified) | -4 | i | -6* | -1 | i | i | 55%* | i
COc1ccc(N(C)S(=O)(=O)c2cccc(C(=O)NC3CCC(C)CC3)c2)cc1 (stereo unspecified) | 2 | i | -6.3* | 0 | i | i | 65%* | i
CN(C)CCNC(=O)C(=O)NCC(c1ccc2c(c1)OCO2)N1CCN(c2ccc(F)cc2)CC1 (stereo unspecified) | -2 | i | -5.5* | -5 | i | i | 45%* | i
Cc1ccc(S(=O)(=O)NCCC(=O)NC2CCC(C)CC2)cc1 (stereo unspecified) | nt | nt | nt | nt | nt | i | nt | nt
COc1cc(-c2nnc(COC(=O)c3ccc(C)o3)o2)cc(OC)c1OC | nt | nt | nt | nt | nt | i | nt | nt
CC(C)(C)N1CC(C(=O)Nc2ccc(C#N)cc2)CC1=O (stereo unspecified) | 0 | i | i | -2 | i | i | nt | nt
CCOc1cc(/C=C2\C(=O)ON=C2c2ccccc2)cc(Br)c1O | -3 | i | -5.6* | -4 | i | i | 44%* | i
CC1CCCN(c2nc3ccccc3nc2C(C#N)S(=O)(=O)c2ccccc2)C1 (stereo unspecified) | -3 | i | i | -3 | i | i | nt | nt
